Data set [1] has as its system Mus musculus. The data set can be described thus: Antiinflammatory activity in BALB/c mouse assessed as reduction in LPS-induced IL6 production at 20 to 40 mg/kg, po pretreated for 4 hrs followed by LPS-stimulation and measured after 3 hrs by ELISA. Format: functional, organism-based. Put shortly:
(§1)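 Female BALB/c mice, 8 weeks old, n = 6 per group, dosed orally at 20 or 40 mg/kg in 0.5% CMC-Na/0.25% Tween-80 4 h before ip LPS 5 mg/kg. Orbital-sinus blood was taken at 1.5 h (TNF-α) and 3 h (IL-6). Serum cytokines measured by ELISA. Mean ± SEM, one-way ANOVA with Dunnett's test.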
In general terms: In an ELISA, binding on a coated surface is turned into a signal by an enzyme label.

The target in data set [2] is Vascular endothelial growth factor receptor 3 (Homo sapiens) (UniProt P35916). Briefly: Inhibition of recombinant VEGFR3 (unknown origin) at 10 nM using poly (Glu, Tyr)4:1 as substrate measured after 1 hr by ELISA relative to control. Put shortly: (§2)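 Recombinant kinase was incubated with compound in reaction buffer containing 5 μM ATP, in wells precoated with poly(Glu,Tyr) 4:1, for 1 h at 37 °C. Phosphorylation was detected by ELISA.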

In the next data set the test system is RAW264.7. The data set can be described thus: Antiinflammatory activity in mouse RAW264.7 cells assessed as reduction in LPS-induced IL6 release measured after 24 hrs by ELISA. Format: functional, cell-based. The following applies: RAW264.7, 24 h. The gist of the method: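 RAW264.7 cells in DMEM with 10% FBS and 0.125% DMSO were incubated with compound, then primed with LPS 1 μg/mL for 24 h. Supernatant TNF-α and IL-6 measured by mouse ELISA. IC50 from log(inhibitor) versus normalized response nonlinear fit.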

Data set [3] concerns the target Platelet-derived growth factor receptor alpha (Homo sapiens) (UniProt P16234). The data set can be described thus: Inhibition of recombinant human N-terminal His6-tagged PDGFRalpha (550 to end residues) expressed in baculovirus infected Sf21 insect cells at 10 nM using poly (Glu, Tyr)4:1 as substrate measured after 1 hr by ELISA relative to control. Put shortly: (§3)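 ELISA kinase assay: recombinant kinase added to wells precoated with poly(Glu,Tyr)4:1 and incubated with compound in reaction buffer containing 5 μM ATP, 37 °C for 1 h; wells then washed before antibody detection.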

Data set [4] shares this target. Briefly: Inhibition of recombinant human N-terminal His6-tagged PDGFRalpha (550 to end residues) expressed in baculovirus infected Sf21 insect cells at 100 nM using poly (Glu, Tyr)4:1 as substrate measured after 1 hr by ELISA relative to control. The gist of the method: as §3
The target of data set [5] is Vascular endothelial growth factor receptor 1 (Homo sapiens) (UniProt P17948). Briefly: Inhibition of recombinant human VEGFR1 expressed in Spodoptera frugiperda insect cells at 100 nM using poly (Glu, Tyr)4:1 as substrate measured after 1 hr by ELISA relative to control. The gist of the method:
as §3

For data set [6], the target named is T1, c-KIT (Homo sapiens, UniProt P10721). Briefly: Inhibition of recombinant human N-terminal GST-tagged c-KIT (544 to end residues) expressed in baculovirus infected Sf21 insect cells at 10 nM using poly (Glu, Tyr)4:1 as substrate measured after 1 hr by ELISA relative to control. The following applies: probe poly (Glu, Tyr)4:1. Put shortly:
as §2

The target in data set [7] is Proto-oncogene tyrosine-protein kinase Src (Homo sapiens) (UniProt P12931). Briefly: Inhibition of recombinant human full-length N-terminal His6-tagged Src expressed in Sf21 insect cells at 1000 nM using poly (Glu, Tyr)4:1 as substrate measured after 1 hr by ELISA relative to control. The gist of the method: as §3
Another data set has as its target FLT3 (Homo sapiens, UniProt P36888). Briefly: Inhibition of recombinant human N-terminal GST-tagged FLT3 (564 to end residues) expressed in Sf21 insect cells at 100 nM using poly (Glu, Tyr)4:1 as substrate measured after 1 hr by ELISA relative to control. The following applies: probe poly (Glu, Tyr)4:1. The gist of the method:
as §2

Data set [8] deals with Vascular endothelial growth factor receptor 1 (Homo sapiens) (UniProt P17948). Briefly: Inhibition of recombinant human VEGFR1 expressed in Spodoptera frugiperda insect cells at 10 nM using poly (Glu, Tyr)4:1 as substrate measured after 1 hr by ELISA relative to control. Put shortly:
as §3

The target in data set [9] is Receptor tyrosine-protein kinase erbB-2 (Homo sapiens) (UniProt P04626). The data set can be described thus: Inhibition of recombinant Erbb2 (unknown origin) at 1000 nM using poly (Glu, Tyr)4:1 as substrate measured after 1 hr by ELISA relative to control. The gist of the method:
as §2

Data set [10] addresses Platelet-derived growth factor receptor beta (Homo sapiens) (UniProt P09619). Briefly: Inhibition of recombinant human N-terminal His6-tagged PDGFRbeta (557 to end residues) expressed in baculovirus infected Sf21 insect cells at 10 nM using poly (Glu, Tyr)4:1 as substrate measured after 1 hr by ELISA relative to control. The gist of the method:
as §3

For data set [11], the target named is Vascular endothelial growth factor receptor 1 (Homo sapiens) (UniProt P17948). The data set can be described thus: Inhibition of recombinant human VEGFR1 expressed in Spodoptera frugiperda insect cells at 1000 nM using poly (Glu, Tyr)4:1 as substrate measured after 1 hr by ELISA relative to control. Put shortly: as §3
For data set [12], the system named is Mus musculus. Briefly: Antiinflammatory activity in BALB/c mouse assessed as reduction in LPS-induced TNFalpha production at 20 to 40 mg/kg, po pretreated for 4 hrs followed by LPS-stimulation and measured after 1.5 hrs by ELISA. It counts as functional, organism-based. The gist of the method:
as §1

Data set [13] in a line: Elimination half life in Sprague-Dawley rat at 5 mg/kg, po administered via gavage by LC-MS/MS analysis. Format: ADME, organism-based. The following applies: in vivo, read-out: beta t1/2 (converted). The gist of the method: (§4)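 Male SD rats (200 ± 20 g) were fasted 12 h with free access to water, n = 3 per group. One group received 2 mg/kg iv in DMSO/EtOH/PEG300/saline (5/5/40/50). The other received 5 mg/kg by oral gavage in DMSO/HPMC (5/95). Femoral-vein plasma was taken at 15–1440 min, methanol-precipitated with internal standard, and measured by LC–MS/MS. Noncompartmental analysis; AUC by trapezoidal method.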

Data set [14] addresses T1, c-KIT. Briefly: Inhibition of recombinant human N-terminal GST-tagged c-KIT (544 to end residues) expressed in baculovirus infected Sf21 insect cells at 1000 nM using poly (Glu, Tyr)4:1 as substrate measured after 1 hr by ELISA relative to control. The following applies: probe poly (Glu, Tyr)4:1. Put shortly: as §2
Data set [15] in a line: Cmax in Sprague-Dawley rat at 5 mg/kg, po administered via gavage by LC-MS/MS analysis. Format: ADME, organism-based. Also noted: dose 5 mg/kg, route oral. The following applies: in vivo. Put shortly:
as §4

Data set [16] addresses Insulin receptor (Homo sapiens) (UniProt P06213). Briefly: Inhibition of recombinant human N-terminal His6-tagged IR (1005 to 1310 residues) expressed in baculovirus infected Sf21 insect cells at 100 nM using poly (Glu, Tyr)4:1 as substrate measured after 1 hr by ELISA relative to control. Put shortly:
as §3

For data set [17] the target is unchanged. Briefly: Inhibition of recombinant human N-terminal His6-tagged IR (1005 to 1310 residues) expressed in baculovirus infected Sf21 insect cells at 1000 nM using poly (Glu, Tyr)4:1 as substrate measured after 1 hr by ELISA relative to control. The gist of the method:
as §3

Data set [18] concerns the target Receptor tyrosine-protein kinase erbB-2 (Homo sapiens) (UniProt P04626). The data set can be described thus: Inhibition of recombinant Erbb2 (unknown origin) at 100 nM using poly (Glu, Tyr)4:1 as substrate measured after 1 hr by ELISA relative to control. Put shortly: as §2

Activity calls are given as the source filed them. No cut-off for these calls is given here.

By inhibition is commonly meant how much of the control response was suppressed. The term IC50 denotes the point on the concentration scale where inhibition reaches its midpoint. By Cmax is commonly meant the peak of the concentration-time curve.

Vascular endothelial growth factor receptor 1 (Homo sapiens), sequence (P17948 whole entry): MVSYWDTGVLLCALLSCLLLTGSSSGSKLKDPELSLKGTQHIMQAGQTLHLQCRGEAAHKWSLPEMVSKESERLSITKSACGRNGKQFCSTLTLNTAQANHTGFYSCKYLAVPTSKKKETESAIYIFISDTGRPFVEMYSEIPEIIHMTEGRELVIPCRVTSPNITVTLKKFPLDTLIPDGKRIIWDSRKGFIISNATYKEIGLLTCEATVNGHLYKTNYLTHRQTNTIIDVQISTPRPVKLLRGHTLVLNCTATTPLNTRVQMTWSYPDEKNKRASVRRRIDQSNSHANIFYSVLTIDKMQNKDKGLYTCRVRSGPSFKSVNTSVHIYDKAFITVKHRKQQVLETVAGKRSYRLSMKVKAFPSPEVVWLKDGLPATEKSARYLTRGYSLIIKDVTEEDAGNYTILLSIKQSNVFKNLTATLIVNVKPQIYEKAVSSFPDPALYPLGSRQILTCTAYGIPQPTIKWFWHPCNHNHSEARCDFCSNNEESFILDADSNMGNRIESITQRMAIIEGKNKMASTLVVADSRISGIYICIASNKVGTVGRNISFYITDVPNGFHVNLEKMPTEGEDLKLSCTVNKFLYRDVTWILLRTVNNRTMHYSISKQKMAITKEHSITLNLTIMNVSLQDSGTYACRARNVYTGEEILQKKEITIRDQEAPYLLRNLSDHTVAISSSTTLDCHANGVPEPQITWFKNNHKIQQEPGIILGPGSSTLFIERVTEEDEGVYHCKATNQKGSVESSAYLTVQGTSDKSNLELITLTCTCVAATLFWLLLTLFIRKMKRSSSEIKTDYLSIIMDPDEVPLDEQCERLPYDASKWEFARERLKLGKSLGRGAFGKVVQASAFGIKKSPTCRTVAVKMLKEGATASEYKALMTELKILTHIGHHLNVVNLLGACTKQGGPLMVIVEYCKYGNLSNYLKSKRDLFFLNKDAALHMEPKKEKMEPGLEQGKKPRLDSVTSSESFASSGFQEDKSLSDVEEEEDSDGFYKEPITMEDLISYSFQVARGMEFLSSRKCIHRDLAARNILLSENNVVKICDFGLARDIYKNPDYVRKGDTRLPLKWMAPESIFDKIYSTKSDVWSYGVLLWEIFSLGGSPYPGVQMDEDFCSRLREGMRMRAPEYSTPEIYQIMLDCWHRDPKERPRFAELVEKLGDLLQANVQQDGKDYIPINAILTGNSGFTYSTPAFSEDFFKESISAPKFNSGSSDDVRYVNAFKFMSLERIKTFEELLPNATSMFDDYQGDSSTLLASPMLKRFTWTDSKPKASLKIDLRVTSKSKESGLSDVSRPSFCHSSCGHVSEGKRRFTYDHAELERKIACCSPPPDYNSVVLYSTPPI
Platelet-derived growth factor receptor alpha (Homo sapiens), sequence (P16234 whole entry): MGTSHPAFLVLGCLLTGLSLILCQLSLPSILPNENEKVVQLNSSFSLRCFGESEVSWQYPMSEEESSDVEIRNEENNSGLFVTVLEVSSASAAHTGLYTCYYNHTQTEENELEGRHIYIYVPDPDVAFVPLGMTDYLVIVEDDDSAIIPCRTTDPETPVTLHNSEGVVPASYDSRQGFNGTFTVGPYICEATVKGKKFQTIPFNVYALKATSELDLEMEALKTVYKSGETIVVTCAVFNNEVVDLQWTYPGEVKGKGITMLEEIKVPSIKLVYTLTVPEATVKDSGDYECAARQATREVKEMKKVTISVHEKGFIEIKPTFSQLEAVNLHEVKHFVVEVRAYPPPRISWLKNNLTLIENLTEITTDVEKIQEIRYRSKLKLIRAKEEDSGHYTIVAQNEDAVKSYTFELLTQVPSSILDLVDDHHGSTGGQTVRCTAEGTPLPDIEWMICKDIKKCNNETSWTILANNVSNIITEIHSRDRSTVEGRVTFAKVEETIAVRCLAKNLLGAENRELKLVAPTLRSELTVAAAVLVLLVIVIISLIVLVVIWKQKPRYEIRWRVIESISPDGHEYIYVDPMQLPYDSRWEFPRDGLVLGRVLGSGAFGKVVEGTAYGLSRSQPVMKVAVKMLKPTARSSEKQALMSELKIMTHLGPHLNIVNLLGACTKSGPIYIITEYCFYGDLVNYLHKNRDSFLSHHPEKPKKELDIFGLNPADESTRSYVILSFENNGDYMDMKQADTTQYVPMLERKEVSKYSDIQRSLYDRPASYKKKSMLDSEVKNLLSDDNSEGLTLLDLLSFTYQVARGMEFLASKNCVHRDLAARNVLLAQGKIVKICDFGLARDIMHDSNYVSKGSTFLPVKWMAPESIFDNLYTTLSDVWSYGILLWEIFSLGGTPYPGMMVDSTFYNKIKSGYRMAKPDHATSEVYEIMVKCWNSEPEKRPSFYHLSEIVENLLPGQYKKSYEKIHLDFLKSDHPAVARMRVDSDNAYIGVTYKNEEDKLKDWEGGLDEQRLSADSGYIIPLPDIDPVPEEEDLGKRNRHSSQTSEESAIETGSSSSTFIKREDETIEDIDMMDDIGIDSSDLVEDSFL
Receptor tyrosine-protein kinase erbB-2 (Homo sapiens), sequence (P04626 whole entry): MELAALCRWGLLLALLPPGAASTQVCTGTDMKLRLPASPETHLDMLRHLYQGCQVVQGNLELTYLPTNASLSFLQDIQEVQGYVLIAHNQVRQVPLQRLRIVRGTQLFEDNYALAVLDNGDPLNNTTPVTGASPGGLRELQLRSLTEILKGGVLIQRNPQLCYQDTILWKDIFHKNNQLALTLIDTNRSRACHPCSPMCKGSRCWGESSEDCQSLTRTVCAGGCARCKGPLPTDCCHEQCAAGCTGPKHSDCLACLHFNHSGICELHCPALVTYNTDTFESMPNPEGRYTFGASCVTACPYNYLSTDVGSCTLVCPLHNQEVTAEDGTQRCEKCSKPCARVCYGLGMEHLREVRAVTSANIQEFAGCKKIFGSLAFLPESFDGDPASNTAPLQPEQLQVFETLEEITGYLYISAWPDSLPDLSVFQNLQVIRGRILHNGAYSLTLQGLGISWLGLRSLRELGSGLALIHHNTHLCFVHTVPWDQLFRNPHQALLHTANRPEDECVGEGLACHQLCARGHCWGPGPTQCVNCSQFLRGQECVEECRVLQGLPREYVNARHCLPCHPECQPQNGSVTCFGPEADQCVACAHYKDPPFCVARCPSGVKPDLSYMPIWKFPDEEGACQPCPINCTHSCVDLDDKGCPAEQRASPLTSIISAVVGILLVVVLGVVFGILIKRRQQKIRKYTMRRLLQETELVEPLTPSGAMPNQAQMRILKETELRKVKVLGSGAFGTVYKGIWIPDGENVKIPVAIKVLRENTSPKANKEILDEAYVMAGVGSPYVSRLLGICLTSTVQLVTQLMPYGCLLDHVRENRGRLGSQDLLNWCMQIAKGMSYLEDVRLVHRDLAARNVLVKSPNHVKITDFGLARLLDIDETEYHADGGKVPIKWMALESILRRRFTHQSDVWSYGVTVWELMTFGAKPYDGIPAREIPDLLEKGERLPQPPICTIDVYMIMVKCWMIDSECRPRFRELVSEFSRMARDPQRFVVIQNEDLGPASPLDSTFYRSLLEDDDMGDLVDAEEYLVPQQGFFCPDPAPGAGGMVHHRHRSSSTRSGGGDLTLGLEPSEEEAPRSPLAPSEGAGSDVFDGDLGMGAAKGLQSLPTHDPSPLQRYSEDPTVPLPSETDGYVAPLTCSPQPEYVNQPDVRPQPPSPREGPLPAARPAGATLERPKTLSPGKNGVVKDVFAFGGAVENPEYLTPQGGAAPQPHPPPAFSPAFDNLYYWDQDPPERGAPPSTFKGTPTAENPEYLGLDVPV
T1 sequence (P10721 whole entry): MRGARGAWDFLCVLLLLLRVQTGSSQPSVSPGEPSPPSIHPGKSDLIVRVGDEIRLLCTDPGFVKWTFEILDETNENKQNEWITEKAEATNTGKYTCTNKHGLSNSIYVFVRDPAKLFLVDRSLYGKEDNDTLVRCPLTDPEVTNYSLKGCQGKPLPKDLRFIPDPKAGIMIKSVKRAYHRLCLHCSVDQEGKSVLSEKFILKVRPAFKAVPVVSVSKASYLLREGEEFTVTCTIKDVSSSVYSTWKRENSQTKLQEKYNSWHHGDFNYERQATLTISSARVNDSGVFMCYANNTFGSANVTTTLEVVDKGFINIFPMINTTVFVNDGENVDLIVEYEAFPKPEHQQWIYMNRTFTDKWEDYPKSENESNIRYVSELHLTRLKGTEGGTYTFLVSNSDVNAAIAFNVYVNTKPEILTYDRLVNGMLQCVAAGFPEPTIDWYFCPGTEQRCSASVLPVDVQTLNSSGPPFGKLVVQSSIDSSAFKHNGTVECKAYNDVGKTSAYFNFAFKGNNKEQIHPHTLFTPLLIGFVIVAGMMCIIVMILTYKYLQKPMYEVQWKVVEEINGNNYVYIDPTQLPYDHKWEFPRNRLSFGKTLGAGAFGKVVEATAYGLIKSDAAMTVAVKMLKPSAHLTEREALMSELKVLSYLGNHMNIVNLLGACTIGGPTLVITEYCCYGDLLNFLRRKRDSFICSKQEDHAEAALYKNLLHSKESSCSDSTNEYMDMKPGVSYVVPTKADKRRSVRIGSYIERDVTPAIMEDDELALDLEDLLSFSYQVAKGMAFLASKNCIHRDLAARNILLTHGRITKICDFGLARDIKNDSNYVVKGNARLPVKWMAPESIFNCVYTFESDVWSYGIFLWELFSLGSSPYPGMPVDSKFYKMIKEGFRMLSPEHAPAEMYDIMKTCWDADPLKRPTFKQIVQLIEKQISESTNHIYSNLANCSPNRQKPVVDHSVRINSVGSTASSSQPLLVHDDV

As to `Cc1ccc(C(=O)Nc2ccc(Cl)cc2)cc1C#Cc1cc(-c2cnn(C)c2)cnc1N`, the result with Mus musculus [1] and with Mus musculus [12] was Active. In addition, the inhibition in data set [2] stood at 27.3%; in [3], 54.6%; in data set [4], 83.9%; in data set [5], 78.5%; in data set [7] it was 72.8%; in data set [8] it was 36.2%. The inhibition was 9.5% in data set [9]; 14.7% in [10]; 89.8% in data set [11]; 2.1% in [16]; 0% in data set [17]; 8.8% in [18]. Further, the IC50 in the data set with RAW264.7 came out at 130 nM. Besides, the inhibition at 1 h, 0.01 µM on c-KIT [6] came to 70.4%. Moreover, the inhibition at 1 h, 0.1 µM on FLT3 is 0%. The half-life in [13] is 2.21 h. The inhibition at 1 h, 1 µM at c-KIT [14] was determined as 98.2%. In data set [15], this compound showed a Cmax of 166 ng/mL.

The values above are taken from ChEMBL document CHEMBL4321879, “Novel Class of Colony-Stimulating Factor 1 Receptor Kinase Inhibitors Based on an o-Aminopyridyl Alkynyl Scaffold as Potential Treatment for Inflammatory Disorders” (J Med Chem, 2020).
